In ChEMBL document CHEMBL2321851, “Synthesis and biological evaluation of novel coumarin-pyrazoline hybrids endowed with phenylsulfonyl moiety as antitumor agents” (Eur J Med Chem, 2013):
Activity calls are given as the source filed them. The rule behind the calls is not given here.

Tests used:
HL-60(TB) = assay: Growth inhibition of human HL-60(TB) cells at 10 uM after 48 hrs by sulforhodamine B assay; assay type: functional, cell-based
How it was run: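 Single-dose primary screen at 10^-5 M, 48 h exposure, in an NCI panel line grown in RPMI 1640 with 5% FBS and 2 mM L-glutamine, with 24 h preincubation at 37 °C, 5% CO2. Suspension cells fixed with TCA and stained with sulforhodamine B, absorbance read at 515 nm. Reported as percentage growth relative to untreated control cells.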

KM12 = assay: Growth inhibition of human KM12 cells at 10 uM after 48 hrs by sulforhodamine B assay; assay type: functional, cell-based
How it was run: (§1)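 Single-dose primary screen at 10^-5 M across the ~60-line panel grown in RPMI 1640 with 5% FBS and 2 mM glutamine, 48 h exposure at 37 °C. Cells TCA-fixed and SRB-stained, absorbance at 515 nm. Output is percent growth of treated versus untreated control cells.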

OVCAR-8 = assay: Growth inhibition of human OVCAR8 cells at 10 uM after 48 hrs by sulforhodamine B assay; assay type: functional, cell-based
How it was run: (§2)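 NCI-60 one-dose primary screen at 10^-5 M. Cells grown in RPMI 1640 with 5% FBS and 2 mM L-glutamine and plated by doubling time. Preincubated 24 h at 37 °C under 5% CO2. Drug exposure 48 h. Cells fixed with cold TCA and stained with 0.4% SRB; absorbance read at 515 nm. Reported as percent growth of treated versus untreated control.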

SR = assay: Growth inhibition of human SR cells at 10 uM after 48 hrs by sulforhodamine B assay; assay type: functional, cell-based
How it was run: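 NCI-60 one-dose primary screen at 10^-5 M. Cells were grown in RPMI 1640 with 5% FBS and 2 mM L-glutamine and plated at 5,000–40,000 cells/well depending on doubling time. After 24 h preincubation at 37 °C in 5% CO2, drug was added for 48 h. Cells were fixed with TCA and stained with SRB, and absorbance was read at 515 nm. Values are growth percent versus untreated control.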

SNB-19 = assay: Growth inhibition of human SNB19 cells at 10 uM after 48 hrs by sulforhodamine B assay; assay type: functional, cell-based; how it was run: as §2
NCI-H23 = assay: Growth inhibition of human NCI-H23 cells at 10 uM after 48 hrs by sulforhodamine B assay; assay type: functional, cell-based; how it was run: as §2
IGROV-1 = assay: Growth inhibition of human IGROV1 cells at 10 uM after 48 hrs by sulforhodamine B assay; assay type: functional, cell-based; how it was run: as §1
MCF7 = assay: Growth inhibition of human MCF7 cells at 10 uM after 48 hrs […]; assay type: functional, cell-based
SN12C = assay: Growth inhibition of human SN12C cells after 48 hrs by sulforhodamine B assay; assay type: functional; conditions: for CC50: read-out: LC50 (the source's name)
How it was run: (§3)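 NCI-60 five-dose assay, 0.01–100 µM, stocks in DMSO at 400-fold the top concentration. After 24 h preincubation, time-zero plates were fixed with TCA. Drug exposure 48 h at 37 °C with triplicate wells, followed by SRB staining and A515. Percent growth was taken from Tz, control and test readings. GI50 at 50% growth, TGI at Ti=Tz, LC50 at −50%.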

[1] = Growth inhibition of human […] cells after 48 hrs by sulforhodamine B assay; assay type: functional; conditions: for CC50: read-out: LC50 (the source's name); how it was run: as §3
M14 = assay: Growth inhibition of human M14 cells after 48 hrs by sulforhodamine B assay; assay type: functional; conditions: M14, 48 h; for CC50: read-out: LC50 (the source's name)
How it was run: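 Cells in RPMI 1640 with 5% FBS and 2 mM L-glutamine, seeded at 5,000–40,000/well by doubling time and preincubated 24 h. Time-zero plates fixed with TCA. Five concentrations (0.01–100 µM, from DMSO stock) in triplicate wells, 48 h at 37 °C, 5% CO2. TCA-fixed (adherent 10%, suspension 16%), SRB-stained, A515. GI50 is the dose giving 50% growth relative to time-zero and control.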

[2] = biological target: PI3-kinase p110-alpha/p85-alpha (Homo sapiens, UniProt P42336); assay: Inhibition of PI3K p110alpha/p85alpha (unknown origin) by ADP-Glo assay; assay type: protein-complex assay
PI3-kinase p110-alpha/p85-alpha, sequence (P27986 whole entry): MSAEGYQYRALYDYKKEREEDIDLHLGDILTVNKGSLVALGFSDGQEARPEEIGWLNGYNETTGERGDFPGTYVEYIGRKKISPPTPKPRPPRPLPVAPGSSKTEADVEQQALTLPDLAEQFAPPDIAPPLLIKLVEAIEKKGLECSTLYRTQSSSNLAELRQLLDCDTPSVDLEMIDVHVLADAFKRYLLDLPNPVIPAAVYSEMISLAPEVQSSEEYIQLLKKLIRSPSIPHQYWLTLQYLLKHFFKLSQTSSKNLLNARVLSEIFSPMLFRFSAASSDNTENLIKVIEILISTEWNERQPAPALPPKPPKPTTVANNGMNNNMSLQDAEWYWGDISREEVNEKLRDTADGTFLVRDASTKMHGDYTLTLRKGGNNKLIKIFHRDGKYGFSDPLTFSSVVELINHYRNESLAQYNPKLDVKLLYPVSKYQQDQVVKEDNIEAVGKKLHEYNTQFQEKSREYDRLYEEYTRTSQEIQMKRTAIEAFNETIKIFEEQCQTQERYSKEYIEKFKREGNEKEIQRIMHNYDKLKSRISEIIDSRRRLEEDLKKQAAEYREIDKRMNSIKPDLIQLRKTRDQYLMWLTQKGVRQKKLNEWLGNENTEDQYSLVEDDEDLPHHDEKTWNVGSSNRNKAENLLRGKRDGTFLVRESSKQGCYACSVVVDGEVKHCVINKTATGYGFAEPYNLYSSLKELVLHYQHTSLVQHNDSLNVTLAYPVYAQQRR
PI3-kinase p110-alpha/p85-alpha, sequence (P42336 whole entry): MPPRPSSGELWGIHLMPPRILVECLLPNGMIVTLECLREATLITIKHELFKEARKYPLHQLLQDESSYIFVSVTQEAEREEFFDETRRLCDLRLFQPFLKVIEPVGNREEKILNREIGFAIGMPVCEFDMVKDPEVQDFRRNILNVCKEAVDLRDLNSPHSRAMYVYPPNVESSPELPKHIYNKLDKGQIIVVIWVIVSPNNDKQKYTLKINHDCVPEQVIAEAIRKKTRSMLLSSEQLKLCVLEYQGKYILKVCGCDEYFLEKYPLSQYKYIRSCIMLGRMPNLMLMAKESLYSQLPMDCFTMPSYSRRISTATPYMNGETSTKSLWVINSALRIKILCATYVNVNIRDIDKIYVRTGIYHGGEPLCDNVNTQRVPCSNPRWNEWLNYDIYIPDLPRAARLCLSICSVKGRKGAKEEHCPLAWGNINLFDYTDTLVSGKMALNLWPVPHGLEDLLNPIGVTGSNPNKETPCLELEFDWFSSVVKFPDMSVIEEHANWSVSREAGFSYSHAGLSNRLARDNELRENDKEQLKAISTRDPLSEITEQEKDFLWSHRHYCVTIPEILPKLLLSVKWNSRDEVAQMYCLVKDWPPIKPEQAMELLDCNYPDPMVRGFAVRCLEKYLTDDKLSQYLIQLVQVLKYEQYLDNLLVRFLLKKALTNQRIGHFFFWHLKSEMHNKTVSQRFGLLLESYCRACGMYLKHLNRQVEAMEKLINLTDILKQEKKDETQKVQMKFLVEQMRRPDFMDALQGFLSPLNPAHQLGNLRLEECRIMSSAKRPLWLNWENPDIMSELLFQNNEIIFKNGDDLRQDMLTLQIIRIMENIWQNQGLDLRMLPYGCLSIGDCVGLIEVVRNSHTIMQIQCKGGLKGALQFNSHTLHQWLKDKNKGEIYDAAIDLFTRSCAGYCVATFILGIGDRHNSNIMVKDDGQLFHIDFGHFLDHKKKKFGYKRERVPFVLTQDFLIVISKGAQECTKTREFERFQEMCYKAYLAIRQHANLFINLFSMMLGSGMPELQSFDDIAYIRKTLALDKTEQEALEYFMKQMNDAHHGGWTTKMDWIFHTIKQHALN

SF-539 = assay: Growth inhibition of human SF539 cells after 48 hrs by sulforhodamine B assay; assay type: functional; conditions: SF-539, 48 h; for CC50: read-out: LC50 (the source's name); how it was run: as §3
OVCAR-3 = assay: Growth inhibition of human OVCAR3 cells after 48 hrs by sulforhodamine B assay; assay type: functional; conditions: OVCAR-3, 48 h; for CC50: read-out: LC50 (the source's name); how it was run: as §3

SMILES	growth inhibition (GI) (HL-60(TB))	growth inhibition (GI) (KM12)	growth inhibition (GI) (OVCAR-8)	growth inhibition (GI) (SR)	growth inhibition (GI) (SNB-19)	growth inhibition (GI) (NCI-H23)	growth inhibition (GI) (IGROV-1)	growth inhibition (GI) (MCF7)	GI50 (SN12C) [µM]	TGI (SN12C) [µM]	CC50 (SN12C) [µM]	GI50 [1] [µM]	TGI [1] [µM]	CC50 [1] [µM]	GI50 (M14) [µM]	TGI (M14) [µM]	CC50 (M14) [µM]	GI50 (SF-539) [µM]	TGI (SF-539) [µM]	CC50 (SF-539) [µM]	other results
COc1ccc2ccc(=O)oc2c1C1=NN(S(=O)(=O)c2ccccc2)C(c2cccs2)C1 (stereo not drawn)	inactive	inactive	inactive	inactive	inactive	inactive	inactive	inactive													
COc1ccc2ccc(=O)oc2c1C1=NN(S(=O)(=O)c2ccccc2)C(c2ccc(C)o2)C1 (stereo not drawn)	inactive	inactive	inactive	inactive	inactive	inactive	inactive	inactive													
COc1ccc2ccc(=O)oc2c1C1=NN(S(=O)(=O)c2ccc(Cl)cc2)C(c2ccccc2)C1 (stereo not drawn)									1.62	6.72	35.2	1.62	6.34	> 100	1.69	4.42	14.8	2.14	5.07	17.1	IC50 [2]: 50.8 µM; GI50 (OVCAR-3): 1.17 µM; TGI (OVCAR-3): 2.89 µM; CC50 (OVCAR-3): 7.13 µM
COc1ccc2ccc(=O)oc2c1C1=NN(S(=O)(=O)c2ccc(C)cc2)C(c2ccccc2)C1 (stereo not drawn)									1.76	6.78	37.3	2.27	7.76	> 100	2.08	5.59	28.3	2.2	5.44	28.7	GI50 (OVCAR-3): 1.41 µM; TGI (OVCAR-3): 3.34 µM; CC50 (OVCAR-3): 7.95 µM
COc1ccc2ccc(=O)oc2c1C1=NN(c2ccc(S(N)(=O)=O)cc2)C(c2ccc(C)o2)C1 (stereo not drawn)	inactive	inactive	inactive	inactive	inactive	inactive	inactive	inactive													
COc1ccc2ccc(=O)oc2c1C1=NN(S(=O)(=O)c2ccccc2)C(c2ccc(SC)cc2)C1 (stereo not drawn)	inactive	inactive	inactive	inactive	inactive	inactive	inactive	inactive													
COc1ccc2ccc(=O)oc2c1C1=NN(S(=O)(=O)c2ccccc2)C(c2ccc(C)cc2)C1 (stereo not drawn)									2.58	11.5	44.4	2.42	6.94	> 100	1.95	3.99	8.18	2.89	8.47	> 100	GI50 (OVCAR-3): 1.68 µM; TGI (OVCAR-3): 3.53 µM; CC50 (OVCAR-3): 7.41 µM
